Key:
Assay type in all cases: functional
SN12C = test: Cytotoxicity against human SN12C cells assessed as cell growth at 10 uM after 48 hrs by SRB assay relative to control; conditions: read-out: Activity
Method in brief: (§1)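 First-stage NCI DTP one-dose screen against the 60 human tumour cell line panel. Compounds were tested at a single 10 μM level, and results are given as growth percentage.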

UACC-62 = test: Cytotoxicity against human UACC62 cells assessed as cell growth at 10 uM after 48 hrs by SRB assay relative to control; conditions: UACC-62, 48 h, read-out: Activity
Method in brief: (§2)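 NCI-60 one-dose screen run by NCI DTP: each cell line exposed to a single 10 µM dose, and percentage growth recorded against untreated growth.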

OVCAR-8 = test: Cytotoxicity against human OVCAR8 cells assessed as cell growth at 10 uM after 48 hrs by SRB assay relative to control; conditions: OVCAR-8, 48 h, read-out: Activity; method in brief: as §1
CCRF-CEM = test: Cytotoxicity against human CCRF-CEM cells assessed as cell growth at 10 uM after 48 hrs by SRB assay relative to control; conditions: read-out: Activity
Method in brief: (§3)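 First-stage NCI-60 screen by the NCI Developmental Therapeutics Program. Each compound was tested once at a single concentration of 10 μM against the 60-cell-line panel. Growth percentage was reported for each cell line.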

SNB-75 = test: Cytotoxicity against human SNB75 cells assessed as cell growth at 10 uM after 48 hrs by SRB assay relative to control; conditions: SNB-75, 48 h, read-out: Activity; method in brief: as §2
K562 = test: Cytotoxicity against human K562 cells assessed as cell growth at 10 uM after 48 hrs by SRB assay relative to control; conditions: K562, 48 h, read-out: Activity; method in brief: as §3
LOX IMVI = test: Cytotoxicity against human LOXIMVI cells assessed as cell growth at 10 uM after 48 hrs by SRB assay relative to control; conditions: read-out: Activity; method in brief: as §3
Malme-3M = test: Cytotoxicity against human MALME-3M cells assessed as cell growth at 10 uM after 48 hrs by SRB assay relative to control; conditions: read-out: Activity; method in brief: as §3
TK-10 = test: Cytotoxicity against human TK10 cells assessed as cell growth at 10 uM after 48 hrs by SRB assay relative to control; conditions: TK-10, 48 h, read-out: Activity; method in brief: as §2
COLO 205 = test: Cytotoxicity against human COLO205 cells assessed as cell growth at 10 uM after 48 hrs by SRB assay relative to control; conditions: COLO 205, 48 h, read-out: Activity; method in brief: as §3
RPMI-8226 = test: Cytotoxicity against human RPMI8226 cells assessed as cell growth at 10 uM after 48 hrs by SRB assay relative to control; conditions: RPMI-8226, 48 h, read-out: Activity; method in brief: as §1
NCI-H460 = test: Cytotoxicity against human NCI-H460 cells assessed as cell growth at 10 uM after 48 hrs by SRB assay relative to control; conditions: NCI-H460, 48 h, read-out: Activity; method in brief: as §1
SR = test: Cytotoxicity against human SR cells assessed as cell growth at 10 uM after 48 hrs by SRB assay relative to control; conditions: read-out: Activity; method in brief: as §2
DU-145 = test: Cytotoxicity against human DU145 cells assessed as cell growth at 10 uM after 48 hrs by SRB assay relative to control; conditions: DU-145, 48 h, read-out: Activity; method in brief: as §3
SK-MEL-28 = test: Cytotoxicity against human SK-MEL-28 cells assessed as cell growth at 10 uM after 48 hrs by SRB assay relative to control; conditions: SK-MEL-28, 48 h, read-out: Activity; method in brief: as §1
OVCAR-4 = test: Cytotoxicity against human OVCAR4 cells assessed as cell growth at 10 uM after 48 hrs by SRB assay relative to control; conditions: OVCAR-4, 48 h, read-out: Activity; method in brief: as §1
UO-31 = test: Cytotoxicity against human UO31 cells assessed as cell growth at 10 uM after 48 hrs by SRB assay relative to control; conditions: UO-31, 48 h, read-out: Activity; method in brief: as §2
NCI-H322M = test: Cytotoxicity against human NCI-H322M cells assessed as cell growth at 10 uM after 48 hrs by SRB assay relative to control; conditions: read-out: Activity; method in brief: as §1
HOP-92 = test: Cytotoxicity against human HOP92 cells assessed as cell growth at 10 uM after 48 hrs by SRB assay relative to control; conditions: HOP-92, 48 h, read-out: Activity; method in brief: as §3
OVCAR-3 = test: Cytotoxicity against human OVCAR3 cells assessed as cell growth at 10 uM after 48 hrs by SRB assay relative to control; conditions: OVCAR-3, 48 h, read-out: Activity; method in brief: as §1
BT-549 = test: Cytotoxicity against human BT549 cells assessed as cell growth at 10 uM after 48 hrs by SRB assay relative to control; conditions: BT-549, 48 h, read-out: Activity; method in brief: as §3
MCF7 = test: Cytotoxicity against human MCF7 cells assessed as cell growth at 10 uM after 48 hrs by SRB assay relative to control; conditions: MCF7, 48 h, read-out: Activity; method in brief: as §3
RXF 393 = test: Cytotoxicity against human RXF393 cells assessed as cell growth at 10 uM after 48 hrs by SRB assay relative to control; conditions: RXF 393, 48 h, read-out: Activity; method in brief: as §1
U-251 = test: Cytotoxicity against human U251 cells assessed as cell growth at 10 uM after 48 hrs by SRB assay relative to control; conditions: U-251, 48 h, read-out: Activity; method in brief: as §2
SF-268 = test: Cytotoxicity against human SF268 cells assessed as cell growth at 10 uM after 48 hrs by SRB assay relative to control; conditions: SF-268, 48 h, read-out: Activity; method in brief: as §1
NCI-H23 = test: Cytotoxicity against human NCI-H23 cells assessed as cell growth at 10 uM after 48 hrs by SRB assay relative to control; conditions: NCI-H23, 48 h, read-out: Activity; method in brief: as §1
HCC 2998 = test: Cytotoxicity against human HCC2998 cells assessed as cell growth at 10 uM after 48 hrs by SRB assay relative to control; conditions: HCC 2998, 48 h, read-out: Activity; method in brief: as §3
HCT-116 = test: Cytotoxicity against human HCT116 cells assessed as cell growth at 10 uM after 48 hrs by SRB assay relative to control; conditions: HCT-116, 48 h, read-out: Activity; method in brief: as §3
CAKI-1 = test: Cytotoxicity against human Caki1 cells assessed as cell growth at 10 uM after 48 hrs by SRB assay relative to control; conditions: CAKI-1, 48 h, read-out: Activity; method in brief: as §3
IGROV-1 = test: Cytotoxicity against human IGROV1 cells assessed as cell growth at 10 uM after 48 hrs by SRB assay relative to control; conditions: IGROV-1, 48 h, read-out: Activity; method in brief: as §3
SK-MEL-5 = test: Cytotoxicity against human SK-MEL-5 cells assessed as cell growth at 10 uM after 48 hrs by SRB assay relative to control; conditions: SK-MEL-5, 48 h, read-out: Activity; method in brief: as §1

| Compound | growth at 10 µM (SN12C) | growth at 10 µM (UACC-62) | growth at 10 µM (OVCAR-8) | growth at 10 µM (CCRF-CEM) | growth at 10 µM (SNB-75) | growth at 10 µM (K562) | growth at 10 µM (LOX IMVI) | growth at 10 µM (Malme-3M) | growth at 10 µM (TK-10) | growth at 10 µM (COLO 205) | growth at 10 µM (RPMI-8226) | growth at 10 µM (NCI-H460) | growth at 10 µM (SR) | growth at 10 µM (DU-145) | growth at 10 µM (SK-MEL-28) | growth at 10 µM (OVCAR-4) | growth at 10 µM (UO-31) | growth at 10 µM (NCI-H322M) | growth at 10 µM (HOP-92) | growth at 10 µM (OVCAR-3) | other results |
| --- | --- | --- | --- | --- | --- | --- | --- | --- | --- | --- | --- | --- | --- | --- | --- | --- | --- | --- | --- | --- | --- |
| O=C1c2ccccc2C(=O)c2c1cc(Sc1ccc(Cl)cc1)c1nsnc21 | 87% | 90.7% | 88.6% | 79.3% | 91.7% | 94.9% | 83.2% | 105% | 140% | 121% | 90.2% | 103% | 111% | 117% | 130% | 76.8% | 79.5% | 99.5% | 94.8% | 119% | growth at 10 µM (BT-549): 98.9%; growth at 10 µM (MCF7): 86.1%; growth at 10 µM (RXF 393): 118%; growth at 10 µM (U-251): 104%; growth at 10 µM (SF-268): 105%; growth at 10 µM (NCI-H23): 100%; growth at 10 µM (HCC 2998): 107%; growth at 10 µM (HCT-116): 98.2%; growth at 10 µM (CAKI-1): 87%; growth at 10 µM (IGROV-1): 84.9% |
| O=C1c2ccccc2C(=O)c2c1cc(Sc1ccccc1)c1nsnc21 | 96.6% | 86.3% | 82.3% | 15.7% | 96.1% | 52% | 42% | 106% | 143% | 118% | 78.2% | 101% | 86.4% | 103% | 127% | 57.8% | 80.1% | 101% | 118% | 96.7% | growth at 10 µM (SK-MEL-5): 85.7%; growth at 10 µM (BT-549): 105%; growth at 10 µM (MCF7): 94.9%; growth at 10 µM (RXF 393): 114%; growth at 10 µM (U-251): 88.8%; growth at 10 µM (SF-268): 102%; growth at 10 µM (NCI-H23): 79.2%; growth at 10 µM (HCC 2998): 111%; growth at 10 µM (HCT-116): 90.1%; growth at 10 µM (CAKI-1): 89%; growth at 10 µM (IGROV-1): 84.4% |

From ChEMBL document CHEMBL3621107, “Ring fusion strategy for synthesis and lead optimization of sulfur-substituted anthra[1,2-c][1,2,5]thiadiazole-6,11-dione derivatives as promising scaffold of antitumor agents” (Eur J Med Chem, 2015)
